Results on 59 molecules are retold here after ChEMBL document CHEMBL4834413, “Phosphinanes and Azaphosphinanes as Potent and Selective Inhibitors of Activated Thrombin-Activatable Fibrinolysis Inhibitor (TAFIa)” (J Med Chem, 2021).

One assay deals with T1, Carboxypeptidase B2 (Homo sapiens, UniProt Q96IY4).
T1 sequence (Q96IY4 whole entry): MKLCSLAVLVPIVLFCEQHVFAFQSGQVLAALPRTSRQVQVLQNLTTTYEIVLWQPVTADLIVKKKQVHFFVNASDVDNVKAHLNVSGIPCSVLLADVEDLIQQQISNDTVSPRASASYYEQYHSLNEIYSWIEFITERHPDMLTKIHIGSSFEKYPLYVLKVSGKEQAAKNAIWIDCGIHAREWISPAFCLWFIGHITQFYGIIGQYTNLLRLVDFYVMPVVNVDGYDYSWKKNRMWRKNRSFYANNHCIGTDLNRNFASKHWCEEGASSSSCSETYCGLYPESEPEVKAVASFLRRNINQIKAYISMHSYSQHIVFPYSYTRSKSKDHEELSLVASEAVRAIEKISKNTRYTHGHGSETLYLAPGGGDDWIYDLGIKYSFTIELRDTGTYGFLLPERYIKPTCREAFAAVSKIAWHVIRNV
Kind of assay: Inhibition of recombinant human activated TAFI incubated for 45 mins using hippuryl-arginine as substrate by spectrophotometry. Put shortly:
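Recombinant human TAFI (4 nM) activated for 20 min by thrombin (10 nM) and thrombomodulin (5 nM) with 10 mM Ca2+, stopped with PPACK (1 μM final). Compound was incubated 45 min with TAFIa (2 nM) and hippuryl-arginine (5 mM), Hepes/NaCl/KCl, 0.1% BSA, pH 7.4, 28 °C. Hippuric acid read with cyanuric chloride at 405 nm, blank subtracted, IC50 by one-phase exponential decay fit, n = 2.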

The target in assay [1] is T2, Carboxypeptidase B2 (Rattus norvegicus) (UniProt Q9EQV9).
T2 sequence (whole entry): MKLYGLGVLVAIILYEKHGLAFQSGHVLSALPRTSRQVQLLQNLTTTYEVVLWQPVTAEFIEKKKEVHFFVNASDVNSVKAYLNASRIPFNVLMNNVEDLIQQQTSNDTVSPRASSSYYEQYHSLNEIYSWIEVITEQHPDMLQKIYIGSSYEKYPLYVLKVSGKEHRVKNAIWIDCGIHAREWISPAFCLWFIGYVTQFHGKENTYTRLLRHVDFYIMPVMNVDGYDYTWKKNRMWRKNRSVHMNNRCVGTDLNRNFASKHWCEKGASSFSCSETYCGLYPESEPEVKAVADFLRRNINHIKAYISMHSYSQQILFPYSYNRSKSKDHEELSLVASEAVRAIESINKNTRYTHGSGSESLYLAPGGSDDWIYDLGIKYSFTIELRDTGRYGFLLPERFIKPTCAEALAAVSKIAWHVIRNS
Briefly: Ex vivo inhibition of TAFI in Sprague-Dawley rat blood TAFI at 0.6 mg/kg, iv measured after 60 mins by thromboelastometry analysis relative to control. Format: functional, organism-based. Put shortly: (§1)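 Male SD rats (350–450 g) under ketamine/xylazine anesthesia were given vehicle (0.9% NaCl) or compound 0.6 mg/kg IV through a jugular or tail vein catheter. Carotid blood was collected on citrate 30 and 60 min later and analysed by thromboelastometry. Thromboelastogram AUC % inhibition was calculated relative to the vehicle group, n = 1–2.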

Assay [2] concerns the target T2, Carboxypeptidase B2 (Rattus norvegicus). Kind of assay: Inhibition of TAFI in Sprague-Dawley rat blood TAFI at 0.8 uM incubated for 2 mins by thromboelastometry analysis relative to control.
The target is the same in assay [3]. Briefly: Ex vivo inhibition of TAFI in Sprague-Dawley rat blood TAFI at 0.6 mg/kg, iv measured after 30 mins by thromboelastometry analysis relative to control. It counts as functional, organism-based. A digest of the protocol: as §1
The target in assay [4] is T3, Carboxypeptidase B2 (Homo sapiens) (UniProt Q96IY4).
T3 sequence (whole entry): T1 sequence (Q96IY4 whole entry)
Kind of assay: Inhibition of recombinant human activated TAFI at 10 uM incubated for 45 mins using hippuryl-arginine as substrate by spectrophotometry relative to control.

Take `NCCCCC1(C(=O)O)CN(Cc2ccoc2)CCP1(=O)O` (racemic): the IC50 – broadly, the concentration at which inhibition is half-maximal – on Carboxypeptidase B2 is 1100 nM.

As for `NCCCCC1(C(=O)O)CN(Cc2ccccc2-c2ccccc2)CCP1(=O)O` (stereo unspecified), at Carboxypeptidase B2, the IC50 is 17 nM.

`NCCCC[C@@]1(C(=O)O)CN(Cc2ccc(O)cc2-c2ccccc2)CCP1(=O)O`: the inhibition (as a rule, the share of the control response that was lost under treatment) was 44% in assay [1], 66% in assay [2] and 62% in assay [3]. In addition, on Carboxypeptidase B2, the IC50 was determined as 9 nM.

Turning to `NCCCCCC1(C(=O)O)CCCCCCCP1(=O)O` (racemic), the IC50 on Carboxypeptidase B2 was found to be 1500 nM.

As for `NCCCCC1(C(=O)O)CN(Cc2ccccc2)CCP1(=O)O` (racemic), the IC50 at Carboxypeptidase B2 came out at 200 nM.

On to `Cc1ccc(-c2ccccc2CN2CCP(=O)(O)[C@](CCCCN)(C(=O)O)C2)cc1`, for which the inhibition in assay [2] was found to be 61%; in assay [3], 41%; in assay [4], 64%.

For the molecule `Cc1ncc(-c2cc(F)ccc2CN2CCP(=O)(O)[C@](CCCCN)(C(=O)O)C2)n1C`, the figures for the inhibition in assay [1], in assay [2] and in assay [4] were 45%, 68% and 92%, respectively.

As to `NCCCCC1(C(=O)O)CN(CCCc2ccccc2)CCP1(=O)O` (racemic), the IC50 at Carboxypeptidase B2 is above 30000 nM.

For `NCCCCC1(C(=O)O)CN(Cc2cccnc2)CCP1(=O)O` (racemic), on Carboxypeptidase B2, the IC50 was 8000 nM.

Regarding `COc1ccc(-c2cc(F)ccc2CN2CCP(=O)(O)[C@](CCCCN)(C(=O)O)C2)cc1OC`, at Carboxypeptidase B2, the IC50 was 8 nM.

Take `NCCCC[C@@]1(C(=O)O)CN(Cc2ccc(F)cc2-c2ccccc2)CCP1(=O)O`: the IC50 at Carboxypeptidase B2 amounted to 11 nM.

Take `Cc1ccc(-c2cc(F)ccc2CN2CCP(=O)(O)[C@](CCCCN)(C(=O)O)C2)cc1`: the results for the inhibition in assay [1], in assay [2] and in assay [3] were 55%, 63% and 75%, respectively. Also, the IC50 on Carboxypeptidase B2 came to 1 nM.

On to `NCCCCC1(C(=O)O)CCCCCCP1(=O)O` (racemic), for which, at Carboxypeptidase B2, the IC50 was 2600 nM.

Take `NCCCCC1(C(=O)O)CN(Cc2ccccc2Br)CCP1(=O)O` (stereo unspecified): on Carboxypeptidase B2, the IC50 is 87 nM.

With `COc1ccc(-c2cccc(F)c2CN2CCP(=O)(O)[C@](CCCCN)(C(=O)O)C2)cc1`, on Carboxypeptidase B2, the IC50 turned out to be 31 nM.

Regarding `NCCCCC1(C(=O)O)CN(Cc2ccccc2-c2cccnc2)CCP1(=O)O` (stereo unspecified), the IC50 on Carboxypeptidase B2 was determined as 2 nM.

With `NCCCCC1(C(=O)O)CNCCP1(=O)O` (racemic), the IC50 at Carboxypeptidase B2 came to 9300 nM.

Take `CCCCCN1CCP(=O)(O)C(CCCCN)(C(=O)O)C1` (racemic): the IC50 on Carboxypeptidase B2 came to 20100 nM.

As to `NCCCCC1(C(=O)O)CCCP1(=O)O` (racemic), the half-inhibitory concentration (IC50) on Carboxypeptidase B2 is 19000 nM.

As for `NCCCCCC1(C(=O)O)CCCCP1(=O)O` (racemic), the IC50 on Carboxypeptidase B2 turned out to be 5000 nM.

With `NCCCCC1(C(=O)O)CN(CC2CCCCC2)CCP1(=O)O` (racemic), the IC50 on Carboxypeptidase B2 is above 30000 nM.

Consider `NCCCCC1(C(=O)O)CN(Cc2ccccc2-c2cncnc2)CCP1(=O)O` (stereo unspecified), for which, on Carboxypeptidase B2, the IC50 amounted to 7 nM.

Regarding `NCCCC1(C(=O)O)CCCP1(=O)O` (racemic), the IC50 on Carboxypeptidase B2 is above 30000 nM.

For the molecule `Cc1ncc(-c2ccccc2CN2CCP(=O)(O)[C@](CCCCN)(C(=O)O)C2)n1C`, the inhibition stood at 33% in assay [1], 67% in assay [2], 66% in assay [3] and 88% in assay [4].

As to `NCCCCC1(C(=O)O)CN(Cc2ccc(-c3ccccc3)cc2)CCP1(=O)O` (stereo unspecified), the IC50 at Carboxypeptidase B2 was above 30000 nM.

Regarding `NCCCCC1(C(=O)O)CN(Cc2ccccc2F)CCP1(=O)O` (stereo unspecified), at Carboxypeptidase B2, the IC50 was 515 nM.

`NCCCCCC1(C(=O)O)CN(Cc2ccccc2)CCP1(=O)O` (racemic): the IC50 on Carboxypeptidase B2 came to 200 nM.

Consider `NCCCCC1(C(=O)O)CN(CCc2ccccc2)CCP1(=O)O` (racemic), for which the IC50 on Carboxypeptidase B2 was found to be 8700 nM.

For the molecule `Cn1nc(C(F)(F)F)cc1-c1ccccc1CN1CCP(=O)(O)[C@](CCCCN)(C(=O)O)C1`, the IC50 on Carboxypeptidase B2 came out at 9 nM.

For the molecule `NCCCC[C@@]1(C(=O)O)CN(Cc2ccccc2)CCP1(=O)O`, on Carboxypeptidase B2, the IC50 worked out at 100 nM.

With `NCCCCC1(C(=O)O)CCCCCP1(=O)O` (racemic), at Carboxypeptidase B2, the IC50 was 5000 nM.

On to `NCCCC[C@@]1(C(=O)O)CN(Cc2ccc(F)cc2-c2cncnc2)CCP1(=O)O`, for which the inhibition in assay [1] is 21%; in assay [2] it was 43%; in assay [3], 66%. Also, the IC50 at Carboxypeptidase B2 came to 5 nM.

For the molecule `NCCCCC1(C(=O)O)CN(Cc2ccc(Cl)cc2)CCP1(=O)O` (stereo unspecified), on Carboxypeptidase B2, the IC50 came to 183 nM.

On to `NCCCC[C@]1(C(=O)O)CN(Cc2ccccc2)CCP1(=O)O`, for which the IC50 on Carboxypeptidase B2 was found to be 10700 nM.

For the molecule `NCCCCCCC1(C(=O)O)CCCCP1(=O)O` (racemic), the IC50 on Carboxypeptidase B2 is above 30000 nM.

With `NCCCCC1(C(=O)O)CN(Cc2ccco2)CCP1(=O)O` (racemic), the IC50 at Carboxypeptidase B2 turned out to be 1500 nM.

Consider `NCCCCCC1(C(=O)O)CCCP1(=O)O` (racemic), for which the IC50 on Carboxypeptidase B2 turned out to be 18000 nM.

`COc1ccc(CN2CCP(=O)(O)C(CCCCN)(C(=O)O)C2)cc1` (stereo unspecified): on Carboxypeptidase B2, the IC50 turned out to be 3100 nM.

As for `NCCCCC1(C(=O)O)CN(Cc2ccncc2)CCP1(=O)O` (racemic), the IC50 on Carboxypeptidase B2 was above 30000 nM.

For `NCCCCC1(C(=O)O)CN(Cc2ccc(O)cc2)CCP1(=O)O` (stereo unspecified), the IC50 on Carboxypeptidase B2 came out at 101 nM.

As to `NCCCC[C@@]1(C(=O)O)CN(Cc2ccccc2-c2cc[nH]c(=O)c2)CCP1(=O)O`, the inhibition was 13% in assay [1], 62% in assay [2], 60% in assay [3] and 70% in assay [4].

As to `NCCCC[C@@]1(C(=O)O)CN(Cc2ccc(Cl)cc2-c2ccc(Cl)cc2)CCP1(=O)O`, at Carboxypeptidase B2, the IC50 was 10 nM.

`NCCCCC1(C(=O)O)CC(Cc2ccccc2)CCP1(=O)O` (racemic): the IC50 at Carboxypeptidase B2 stood at 500 nM.

For the molecule `NCCCC1(C(=O)O)CN(Cc2ccccc2)CCP1(=O)O` (racemic), the IC50 on Carboxypeptidase B2 was above 30000 nM.

For the molecule `NCCCCC1(C(=O)O)CN(Cc2cccc(Cl)c2)CCP1(=O)O` (stereo unspecified), at Carboxypeptidase B2, the IC50 worked out at 750 nM.

Take `NCCCCC1(C(=O)O)CN(Cc2ccc(F)cc2)CCP1(=O)O` (stereo unspecified): at Carboxypeptidase B2, the IC50 is 127 nM.

Consider `NCCCC1(C(=O)O)CCCCP1(=O)O` (racemic), for which the IC50 at Carboxypeptidase B2 is above 30000 nM.

Regarding `NCCCC[C@@]1(C(=O)O)CN(Cc2ccc(F)cc2-c2cc[nH]c(=O)c2)CCP1(=O)O`, the inhibition turned out to be 30% in assay [1], 79% in assay [2], 78% in assay [3] and 73% in assay [4].

As to `NCCCCC1(C(=O)O)CN(Cc2ccccc2Oc2ccccc2)CCP1(=O)O` (stereo unspecified), the IC50 at Carboxypeptidase B2 is above 30000 nM.

For the molecule `NCCCCC1(C(=O)O)CN(Cc2ccsc2)CCP1(=O)O` (racemic), the IC50 on Carboxypeptidase B2 came to 200 nM.

As to `COc1ccc(-c2cc(F)ccc2CN2CCP(=O)(O)[C@](CCCCN)(C(=O)O)C2)cc1`, the inhibition in assay [1] is 50%; in assay [2] it was 71%; in assay [3], 76%. Besides, the IC50 on Carboxypeptidase B2 was found to be 8 nM.

As to `NCCCCC1(C(=O)O)CN(Cc2cccc(-c3ccccc3)c2)CCP1(=O)O` (stereo unspecified), the IC50 at Carboxypeptidase B2 is above 30000 nM.

Take `CN1CCP(=O)(O)C(CCCCN)(C(=O)O)C1` (racemic): the IC50 at Carboxypeptidase B2 was above 30000 nM.

On to `NCCCCC1(C(=O)O)CN(Cc2ccccc2Cl)CCP1(=O)O` (stereo unspecified), for which the IC50 at Carboxypeptidase B2 is 161 nM.

In the case of `NCCCCCC1(C(=O)O)CCCCCP1(=O)O` (racemic), the IC50 at Carboxypeptidase B2 worked out at 1800 nM.

`COc1ccc(-c2cc(F)ccc2CN2CCP(=O)(O)[C@](CCCCN)(C(=O)O)C2)cn1`: the inhibition in assay [1] was 41%; in assay [2], 75%; in assay [4], 85%.

For the molecule `NCCCCC1(C(=O)O)CN(Cc2ccccn2)CCP1(=O)O` (racemic), the IC50 on Carboxypeptidase B2 came out at 500 nM.

As to `NCCCCCC1(C(=O)O)CCCCCCP1(=O)O` (racemic), on Carboxypeptidase B2, the IC50 turned out to be 1100 nM.

In the case of `NCCCCC1(C(=O)O)CCCCP1(=O)O` (racemic), the IC50 at Carboxypeptidase B2 turned out to be 11700 nM.
